# Results collected from several papers.
# Lines come from different studies, so protocols differ.
SMILES,assay,system,setting,endpoint,result
O=C1c2ccncc2C(=O)c2c1[nH]c1ccccc21,,"rat, plasma","intravenous, 1 mg/kg, single dose",clearance,13.1 mL/min
O=C(C=Cc1ccccc1)Nc1cc(-c2ccnc(N3CCC(O)CC3)c2)ccn1,,"female Sprague-Dawley rat, plasma","intravenous, 5 mg/kg",clearance,229 mL/min/kg
O=C1CC[C@H](N2Cc3cc(N4CCN(CC5CCN(c6ccc([C@@H]7c8ccc(O)cc8CC[C@@H]7c7ccccc7)cc6)CC5)CC4)ccc3C2=O)C(=O)N1,,"male Sprague-Dawley rat, plasma","intravenous, 5 mg/kg, fed",clearance,15.4 mL/min/kg
COc1ccccc1C(=O)/C=C/c1cn(Cc2cn(-c3ccnc4cc(Cl)ccc34)nn2)c2ccccc12,haemolysis,human,"50 µM, 1 h, pH 7.4",haemolysis,1.7%
CC1(CN)CCN(c2cnc3c(Sc4ccncc4Cl)n[nH]c3n2)CC1,,"male Sprague-Dawley rat, plasma","intravenous, 2 mg/kg",clearance,223 mL/min/kg
CN1Cc2c(N)cccc2C(=O)N1C1CCC(=O)NC1=O (centres unmarked),,"male Sprague-Dawley rat, plasma","intravenous, 1 mg/kg",clearance,31.8 mL/min/kg
C=C(F)C(=O)N1CCN(c2nc(OC[C@@H]3CCCN3C)nc3c2CCN(c2cccc4cccc(Cl)c24)C3)C[C@@H]1CC#N,,"male Sprague-Dawley rat, plasma","intravenous, 5 mg/kg",clearance,44 mL/min/kg
Nc1ccc(/C=C/C(=O)NCc2cc3cc(-c4ccc(C(=O)N5CCC(F)(F)CC5)cc4)cc(-c4ccc(F)cc4)c3o2)cn1,,"rat, plasma","intravenous, 1 mg/kg",clearance,0.169 mL/min/kg
